# Source: ChEMBL document CHEMBL2331137, “Scopoletin and scopolin isolated from Artemisia iwayomogi suppress differentiation of osteoclastic macrophage RAW 264.7 cells by scavenging reactive oxygen species” (J Nat Prod, 2013)
# Calls of active or inactive are those of the source. No cut-off for these calls is given here.
# Assays:
# [1] = Antioxidant activity assessed as reduction of Cu2+ to Cu+ measured as copper (I) level at 1 uM measured for 1 hr; type: functional
# Procedure, shortened: (§1)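 Copper-reducing assay: compounds in ethanol mixed with 0.5 mM CuCl2 and 0.75 mM neocuproine (Cu+ chelator) in 10 mM phosphate buffer. Absorbance at 454 nm read for 1 h; reducing capacity expressed in μM. Trolox as reference; mean ± SD of three experiments.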
# [2] = Antioxidant activity assessed as trolox equivalents of peroxyl radical scavenging activity at 1 uM by ORAC assay; type: functional
# Procedure, shortened: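 ORAC: fluorescein (40 nM final) exposed to AAPH (20 mM final) as peroxyl radical source, fluorescence recorded every 2 min relative to the initial reading. Net area under the decay curve versus blank computed and expressed as Trolox equivalents, with Trolox at 1 μM as reference; three experiments.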
# [3] = Antioxidant activity assessed as reduction of Cu2+ to Cu+ measured as copper (I) level at 10 uM measured for 1 hr (reference value: 2.1 uM); type: functional; procedure, shortened: as §1
# RAW264.7 [4] = test: Inhibition of hydrogen peroxide level in RANKL-treated mouse RAW264.7 cells at 10 uM by DHR fluorescence intensity assay; type: functional, cell-based
# RAW264.7 [5] = test: Antiosteoporotic activity in mouse RAW264.7 cells assessed as inhibition of RANKL-induced osteoclastogenesis measured as reduction in TRAP number for 5 days by light microscopy; type: functional, cell-based
# Procedure, shortened: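 RAW 264.7 cells seeded at 3 × 10^4/well and given test samples in differentiation medium with 50 ng/mL RANKL, changed every 2 days, for 5 days. Cells fixed in 3.5% formaldehyde 10 min and stained 1 h at 37 °C with a leukocyte acid phosphatase kit. TRAP-positive cells with ≥3 nuclei counted by light microscopy. Expressed as % of RANKL-treated cells; mean ± SD, n = 3.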
# RAW264.7 [6] = test: Antiosteoporotic activity in mouse RAW264.7 cells assessed as inhibition of RANKL-induced osteoclastogenesis measured as reduction in TRAP activity for 5 days by ELISA; type: functional, cell-based
# Procedure, shortened: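 RAW 264.7 cells differentiated 5 days with 50 ng/mL RANKL plus test samples, medium changed every 2 days. Cells then washed with ice-cold PBS, fixed in 3.5% formaldehyde (10 min) and ethanol–acetone 1:1 (1 min). They were incubated 1 h in 50 mM citrate pH 4.5 with 10 mM sodium tartrate and 6 mM PNPP, stopped in 0.1 N NaOH, A405. Expressed as % of untreated control; n = 3.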
# RAW264.7 [7] = test: Inhibition of RANKL-induced ROS generation in mouse RAW264.7 cells at 10 uM by DCF fluorescence intensity assay (reference value: 143.7%); values are per cent of control
# HepG2 [8] = test: Antioxidant activity against H2O2-induced intracellular oxidative stress in human HepG2 cells assessed as DCF fluorescence intensity at 1 to 10 uM; type: functional, cell-based
# Procedure, shortened: (§2)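 HepG2 cells cultured 24 h in DMEM, then given compounds (1–10 μM, in DMSO) for 30 min and washed. Stress induced in HBSS with 60 μM AAPH or 1 mM H2O2 for 30 min. DCFH-DA added at 40 μM final, 30 min at 37 °C in the dark; DCF read at Ex 485/Em 535 nm. Trolox 10 μM as reference; % of untreated cells, n = 3.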
# RAW264.7 [9] = test: Cytotoxicity against mouse RAW264.7 cells at 1 to 10 uM for 5 days by MTT assay; type: cell-based; settings: raw264.7, 120 h
# Procedure, shortened: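 MTT assay: RAW 264.7 cells (2 × 10^4 cells/mL) in DMEM with 10% FBS at 37 °C, 5% CO2, treated with 1–10 μM samples for 5 days. MTT then added for 1 h at 37 °C, formazan dissolved in DMSO, A570 read; percentage proliferation calculated.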
# RAW264.7 [10] = test: Inhibition of RANKL-induced superoxide anion level in mouse RAW264.7 cells at 10 uM by DHE fluorescence intensity assay (reference value: 176.7%); values are per cent of control
# HepG2 [11] = test: Antioxidant activity against […]-induced intracellular oxidative stress in human HepG2 cells assessed as DCF fluorescence intensity at 1 to 10 uM; type: functional, cell-based; procedure, shortened: as §2
Compound,Activity [1],Activity [2],Activity [3],inhibition (RAW264.7 [4]),inhibition (RAW264.7 [5]),inhibition (RAW264.7 [6]),"level, % of control at 10 µM (RAW264.7 [7])",Activity (HepG2 [8]),Activity (RAW264.7 [9]),"level, % of control at 10 µM (RAW264.7 [10])",Activity (HepG2 [11])
Cc1c(C)c2c(c(C)c1O)CCC(C)(C(=O)O)O2 (stereo not given),1.5 µM,,,,,,,,,,
COc1cc2ccc(=O)oc2cc1O[C@@H]1O[C@H](CO)[C@@H](O)[C@H](O)[C@H]1O [SCOPOLIN],,0.4 equiv,inactive,inactive,Dose-dependent effect,Dose-dependent effect,127%,Active,Non-toxic,149%,
COc1cc2ccc(=O)oc2cc1O [SCOPOLETIN],Active,3.3 equiv,,inactive,Dose-dependent effect,Dose-dependent effect,132%,Active,Non-toxic,158%,Active
